Measurements reported in ChEMBL document CHEMBL3352795, “Discovery of novel 1,5-benzodiazepine-2,4-dione derivatives as potential anticancer agents” (Bioorg Med Chem Lett, 2014).
≈ marks a conversion by molar mass, not a printed value.

Assays:
Assay type in all cases: functional, cell-based
A549 = experiment: Anticancer activity against human A549 cells assessed as growth inhibition after 48 hrs by MTT assay; details: A549, 48 h
Outline: (§1)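 Standard MTT assay on cells incubated with compound for 48 h, with 5-fluorouracil as the positive control. Results are reported as IC50.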

MCF7 = experiment: Anticancer activity against human MCF7 cells assessed as growth inhibition after 48 hrs by MTT assay; details: MCF7, 48 h; outline: as §1
[1] = Anticancer activity against human HCT116 cells assessed as growth inhibition after 48 hrs by MTT assay; details: HCT-116, 48 h; outline: as §1
HeLa = experiment: Anticancer activity against human HeLa cells assessed as growth inhibition after 48 hrs by MTT assay; outline: as §1
[2] = Anticancer activity against mouse LL/2 cells assessed as growth inhibition after 48 hrs by MTT assay; details: Lewis lung carcinoma; outline: as §1

CC(C)(C(=O)NCc1ccccc1)C1C(=O)Nc2cccc(C(=O)NCc3cccc(C(F)(F)F)c3)c2NC1=O (centres undefined)
IC50 (A549): 80.5 µg/mL (≈ 146 µM)
IC50 (MCF7): 36.1 µg/mL (≈ 65.3 µM)
IC50 [1]: 46.1 µg/mL (≈ 83.4 µM)
IC50 (HeLa): 8.1 µg/mL (≈ 14.7 µM)
IC50 [2]: 30.5 µg/mL (≈ 55.2 µM)

CC(C)(C(=O)NCc1ccccc1)C1C(=O)Nc2cccc(C(=O)Nc3ccc(F)c(F)c3F)c2NC1=O (centres undefined)
IC50 (A549): > 100 µg/mL

Cc1ccc(CNC(=O)c2cccc3c2NC(=O)C(C(C)(C)C(=O)NCc2ccccc2)C(=O)N3)cc1Cl (centres undefined)
IC50 (A549): 59.4 µg/mL (≈ 111 µM)
IC50 (MCF7): 87 µg/mL (≈ 163 µM)
IC50 [1]: > 100 µg/mL
IC50 (HeLa): 16.7 µg/mL (≈ 31.3 µM)
IC50 [2]: 58.3 µg/mL (≈ 109 µM)

CC(C)(C(=O)NCc1ccccc1)C1C(=O)Nc2cccc(C(=O)Nc3ccccc3F)c2NC1=O (centres undefined)
IC50 (A549): 96.1 µg/mL (≈ 197 µM)

CC(C)(C(=O)NCc1ccccc1)C1C(=O)Nc2cccc(C(=O)Nc3cccc(F)c3F)c2NC1=O (centres undefined)
IC50 (A549): 80.4 µg/mL (≈ 159 µM)
IC50 (MCF7): 21 µg/mL (≈ 41.5 µM)
IC50 [1]: 25 µg/mL (≈ 49.4 µM)
IC50 (HeLa): 37.8 µg/mL (≈ 74.6 µM)
IC50 [2]: 32.9 µg/mL (≈ 65 µM)

CC(C)(C)NC(=O)c1cccc2c1NC(=O)C(C(C)(C)C(=O)NCc1ccccc1)C(=O)N2 (centres undefined)
IC50 (A549): > 100 µg/mL

CC(C)(C(=O)NCc1ccccc1)C1C(=O)Nc2cccc(C(=O)Nc3ccccc3)c2NC1=O (centres undefined)
IC50 (A549): 85.3 µg/mL (≈ 181 µM)
IC50 (MCF7): 21.3 µg/mL (≈ 45.3 µM)
IC50 [1]: 26.6 µg/mL (≈ 56.5 µM)
IC50 (HeLa): 41.9 µg/mL (≈ 89 µM)
IC50 [2]: 29.3 µg/mL (≈ 62.3 µM)

O=c1[nH]cc(F)c(=O)[nH]1 [FLUOROURACIL]
IC50 (MCF7): 12.1 µg/mL (≈ 93 µM)
IC50 [1]: 4.8 µg/mL (≈ 36.9 µM)
IC50 (HeLa): 5.7 µg/mL (≈ 43.8 µM)
IC50 [2]: 2.9 µg/mL (≈ 22.3 µM)

CC(C)(C(=O)NCc1ccccc1)C1C(=O)Nc2cccc(C(=O)Nc3ccc(C(F)(F)F)cc3)c2NC1=O (centres undefined)
IC50 (A549): > 100 µg/mL

CC(C)(C(=O)NCc1ccccc1)C1C(=O)Nc2cccc(C(=O)NC3CC3)c2NC1=O (centres undefined)
IC50 (A549): > 100 µg/mL

CC(C)(C(=O)NCc1ccccc1)C1C(=O)Nc2cccc(C(=O)NCc3c(F)ccc(F)c3F)c2NC1=O (centres undefined)
IC50 (A549): 97.7 µg/mL (≈ 181 µM)

CC(C)(C(=O)NCc1ccccc1)C1C(=O)Nc2cccc(C(=O)Nc3cc(Cl)ccc3F)c2NC1=O (centres undefined)
IC50 (A549): 63.3 µg/mL (≈ 121 µM)
IC50 (MCF7): 20.4 µg/mL (≈ 39 µM)
IC50 [1]: 21.3 µg/mL (≈ 40.7 µM)
IC50 (HeLa): 35.4 µg/mL (≈ 67.7 µM)
IC50 [2]: 19.3 µg/mL (≈ 36.9 µM)

CC(C)(C(=O)NCc1ccccc1)C1C(=O)Nc2cccc(C(=O)Nc3cccc(C(F)(F)F)c3)c2NC1=O (centres undefined)
IC50 (A549): 27.8 µg/mL (≈ 51.6 µM)
IC50 (MCF7): 10 µg/mL (≈ 18.6 µM)
IC50 [1]: 20.5 µg/mL (≈ 38.1 µM)
IC50 (HeLa): 42 µg/mL (≈ 78 µM)
IC50 [2]: 17.6 µg/mL (≈ 32.7 µM)

CC(C)(C(=O)NCc1ccccc1)C1C(=O)Nc2cccc(C(=O)NCc3ccccn3)c2NC1=O (centres undefined)
IC50 (A549): > 100 µg/mL

CC(C)(C(=O)NCc1ccccc1)C1C(=O)Nc2cccc(C(=O)Nc3cccc(Cl)c3)c2NC1=O (centres undefined)
IC50 (A549): 56.2 µg/mL (≈ 111 µM)
IC50 (MCF7): 11.2 µg/mL (≈ 22.2 µM)
IC50 [1]: 17.3 µg/mL (≈ 34.3 µM)
IC50 (HeLa): 24 µg/mL (≈ 47.5 µM)
IC50 [2]: 17.1 µg/mL (≈ 33.9 µM)

Cc1ccc(CNC(=O)c2cccc3c2NC(=O)C(C(C)(C)C(=O)NCc2ccccc2)C(=O)N3)cc1 (centres undefined)
IC50 (A549): > 100 µg/mL

CC(C)(C(=O)NCc1ccccc1)C1C(=O)Nc2cccc(C(=O)NCc3ccc(F)c(Cl)c3)c2NC1=O (centres undefined)
IC50 (A549): 68.1 µg/mL (≈ 127 µM)
IC50 (MCF7): 68.2 µg/mL (≈ 127 µM)
IC50 [1]: 49.9 µg/mL (≈ 92.9 µM)
IC50 (HeLa): 21.1 µg/mL (≈ 39.3 µM)
IC50 [2]: 66.8 µg/mL (≈ 124 µM)

CC(C)(C(=O)NCc1ccccc1)C1C(=O)Nc2cccc(C(=O)NCc3ccccc3)c2NC1=O (centres undefined)
IC50 (A549): 45.3 µg/mL (≈ 93.5 µM)
IC50 (MCF7): 91.2 µg/mL (≈ 188 µM)
IC50 [1]: 85 µg/mL (≈ 175 µM)
IC50 (HeLa): 42 µg/mL (≈ 86.7 µM)
IC50 [2]: 48.5 µg/mL (≈ 100 µM)

CC(C)(C(=O)NCc1ccccc1)C1C(=O)Nc2cccc(C(=O)NCc3cc(F)ccc3F)c2NC1=O (centres undefined)
IC50 (A549): 43.1 µg/mL (≈ 82.8 µM)
IC50 (MCF7): 74.8 µg/mL (≈ 144 µM)
IC50 [1]: 80.1 µg/mL (≈ 154 µM)
IC50 (HeLa): 25.1 µg/mL (≈ 48.2 µM)
IC50 [2]: 40.2 µg/mL (≈ 77.2 µM)

CC(C)NC(=O)c1cccc2c1NC(=O)C(C(C)(C)C(=O)NCc1ccccc1)C(=O)N2 (centres undefined)
IC50 (A549): > 100 µg/mL

CC(C)(C(=O)NCc1ccccc1)C1C(=O)Nc2cccc(C(=O)Nc3ccc(F)cc3F)c2NC1=O (centres undefined)
IC50 (A549): > 100 µg/mL
